Data set [1] deals with T1, PfENR (Plasmodium falciparum, UniProt Q9BJJ9). Put plainly: PfENR substrate kinetics. It counts as biochemical. The note with it: without NAD+ preincubation; for Km / kcat: substrate varied, other substrate held constant.
Data set [2] addresses T1, PfENR. Put plainly: PfENR continuous inhibition assay. In kind it is biochemical. Particulars: for PfENR inhibition in real-time assay: 25 μM of each candidate inhibitor, with and without NAD+ preincubation.
Data set [3] has as its system whole-cell blood-stage P. falciparum. Particulars: at 1 μM, cell culture; ref 33 (printed 32); cited from earlier work.
Data set [4] addresses iodoacetamide-treated PfENR (Plasmodium falciparum, UniProt Q9BJJ9). Put plainly: Celastrol inhibition of iodoacetamide-treated PfENR. The note with it: celastrol 50 μM. It counts as biochemical. Summed up: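 PfENR alkylated with 1 mM iodoacetamide in 100 mM ammonium bicarbonate, 60 min, 25 °C, dark; excess reagent removed by desalting column. Treated enzyme preincubated 45 min at 25 °C with test compound (final 50 μM), 50 μM NAD+, 20 mM Tris/HCl pH 7.4, 150 mM NaCl and 0.01% Triton-X. Activity tested with and without DMSO (5% of volume).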

In data set [5] the test system is chloroquine-sensitive P. falciparum NF. The note with it: read-out: whole-cell IC50; cited from earlier work.
The target in data set [6] is T1, PfENR. The experiment in a line: Reversibility of celastrol binding. In kind it is biochemical. The note with it: incubation at 5 times the IC50 (15 μM), 45 min, 25 °C.
Data set [7] in a line: Solubility under assay conditions. In kind it is physicochemical. Particulars: PfENR assay reaction mixture.
Data set [8] addresses T1, PfENR. The note with it: cited from earlier work.

Counter-ions that a name gives are not always drawn. A value given as a limit tells only on which side of the number the result lay.

Here are results for eight compounds from paper PMC4807855 (Bioorganic & medicinal chemistry, 2014).

For the compound `NC(=O)C1=CN([C@@H]2O[C@H](COP(=O)(O)OP(=O)(O)OC[C@H]3O[C@@H](n4cnc5c(N)ncnc54)[C@H](O)[C@@H]3O)[C@@H](O)[C@H]2O)C=CC1` [NADH], in data set [1], the Km came to 240 ± 40 µM and the kcat amounted to 3.8 ± 1.0 s⁻¹.
On to `C/C=C/C/C=C/CCC(=O)[C@H]1O[C@H]1C(N)=O` [cerulenin (CR), cerulenin], for which the “PfENR inhibition in real-time assay” value in data set [2] is on record as “no PfENR inhibition”.
On to `CC1=C(O)C(=O)C=C2C1=CC=C1[C@@]2(C)CC[C@@]2(C)[C@@H]3C[C@](C)(C(=O)O)CC[C@]3(C)CC[C@]12C` [compound 1, celastrol], for which the “growth inhibition of whole-cell blood-stage P. falciparum” value in data set [3] is given as not below 70%. Also, the “inhibition of iodoacetamide-treated PfENR” value in data set [4] is on record as “comparable to that of the untreated protein”. Also, in data set [2], the “IC50 against PfENR (summary statement)” value was “low-micromolar range”. The same compound displayed a Ki in data set [2] of 5.3 µM. For the same compound, the IC50 is 3.4 µM in data set [2] (IC50, PfENR inhibition, in the presence of 0.01% Triton-X); approximately 5 µM in data set [2] (IC50 against PfENR (summary statement)); 5.9 µM in data set [2] (average IC50, PfENR inhibition, with NAD+ preincubation (50 μM, 45 min, 25 °C)); 4.7 µM in data set [2] (average IC50, PfENR inhibition, without NAD+ preincubation); 560 µM in data set [5]. The inhibition mechanism entry in data set [2] (varied crotonyl-CoA at fixed NADH) is “noncompetitive inhibition”. For the same compound, the “PfENR activity after incubation with inhibitor and 100-fold dilution” value in data set [6] is reported as “identical to the DMSO control”.
In the case of `CC[C@@]1(O)C[C@H](O[C@H]2C[C@H](N(C)C)[C@H](O[C@H]3C[C@H](O)[C@H](O[C@H]4CCC(=O)[C@H](C)O4)[C@H](C)O3)[C@H](C)O2)c2c(cc3c(c2O)C(=O)c2c(O)cccc2C3=O)[C@H]1C(=O)OC` [compound 2, aclacinomycin A (aclarubicin)], the solubility in data set [7] was not above 25 µM. The “PfENR inhibition in real-time assay” value in data set [2] is “increase in absorbance relative to the DMSO and cerulenin controls”.
For `CC(C)=CCC[C@]1(C)C=Cc2c(O)c3c(c(CC=C(C)C)c2O1)O[C@]12C(=C[C@@H]4C[C@H]1C(C)(C)O[C@@]2(C/C=C(/C)C(=O)O)C4=O)C3=O` [compound 4, gambogic acid], the “PfENR inhibition in real-time assay” value in data set [2] is given as “no ENR inhibition”.
For the compound `C/C=C/C(=O)SCCNC(=O)CCNC(=O)[C@H](O)C(C)(C)COP(=O)(O)OP(=O)(O)OC[C@H]1O[C@@H](n2cnc3c(N)ncnc32)[C@H](O)[C@@H]1OP(=O)(O)O` [crotonyl-CoA, crotonyl coenzyme A trilithium salt], in data set [1], the Km came out at 170 ± 60 µM, the kcat worked out at 1.0 ± 0.2 s⁻¹ and the kcat/Km ratio is 6000 ± 1100 M⁻¹ s⁻¹.
As for `Oc1cc(Cl)ccc1Oc1ccc(Cl)cc1Cl` [triclosan (TCL), triclosan], the “PfENR inhibitor potency (literature)” value in data set [8] is given as “picomolar”. Besides, the “PfENR inhibition in real-time assay” value in data set [2] was “no change in NADH consumption”.
dihydroergotoxine [compound 3]: the “PfENR inhibition in real-time assay” value in data set [2] is “no ENR inhibition”.
